Source: ChEMBL document CHEMBL1629487, “Synthesis and in vitro antimicrobial evaluation of novel fluoroquinolone derivatives” (2010)
Values after ≈ are worked out from the molar mass of the structure shown.

Assays:
Bacillus subtilis = test: Antimicrobial activity against Bacillus subtilis ATCC 11774 after 18 to 24 hrs by microbroth dilution method; format: functional
In short: (§1)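 Bacteria were cultured in Mueller Hinton broth in 96-well microtiter plates, and the suspensions were added to MHB containing varying concentrations of test compound. Plates were incubated at 37 °C for 18–24 h, then read visually with a reading mirror and spectrophotometrically at 450 nm. MIC was taken as the lowest concentration giving complete suppression of visible growth.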

Streptococcus salivarius = test: Antimicrobial activity against Streptococcus salivarius ATCC 13419 after 18 to 24 hrs by microbroth dilution method; format: functional; in short: as §1
Proteus vulgaris = test: Antimicrobial activity against Proteus vulgaris ATCC 49132 after 18 to 24 hrs by microbroth dilution method; format: functional; in short: as §1
Streptococcus mitis = test: Antimicrobial activity against Streptococcus mitis ATCC 6249 after 18 to 24 hrs by microbroth dilution method; format: functional; in short: as §1
Shigella boydii = test: Antimicrobial activity against Shigella boydii ATCC 9207 after 18 to 24 hrs by microbroth dilution method; format: functional; in short: as §1
Vibrio parahaemolyticus = test: Antimicrobial activity against Vibrio parahaemolyticus ATCC 17802 after 18 to 24 hrs by microbroth dilution method; format: functional; in short: as §1
Proteus mirabilis = test: Antimicrobial activity against Proteus mirabilis ATCC 7002 after 18 to 24 hrs by microbroth dilution method; format: functional; in short: as §1
Klebsiella pneumoniae = test: Antimicrobial activity against Klebsiella pneumoniae ATCC 10031 after 18 to 24 hrs by microbroth dilution method; format: functional; in short: as §1
Aeromonas hydrophila = test: Antimicrobial activity against Aeromonas hydrophila ATCC 7966 after 18 to 24 hrs by microbroth dilution method; format: functional; in short: as §1
Salmonella paratyphi = test: Antimicrobial activity against Salmonella paratyphi A ATCC 9150 after 18 to 24 hrs by microbroth dilution method; format: functional, Salmonella enterica subsp. enterica serovar Paratyphi A; details: Salmonella enterica
In short: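 Broth microdilution in 96-well plates; bacteria grown in Mueller Hinton broth with varying concentrations of test compound, incubated at 37 °C for 18–24 h. Plates read visually with a reading mirror and spectrophotometrically at 450 nm. MIC taken as lowest concentration giving complete suppression of visible growth.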

Candida albicans = test: Antimicrobial activity against Candida albicans ATCC 90028 after 18 to 24 hrs by microbroth dilution method; format: functional
In short: as §1, with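 “Fungal isolates” for “Bacteria”, “cultivated” for “cultured”, “Sabouraud's” for “Mueller Hinton”, “SDB” for “MHB”, “completely suppressing” for “giving complete suppression of”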

Staphylococcus aureus = test: Antimicrobial activity against Staphylococcus aureus ATCC 11632 after 18 to 24 hrs by microbroth dilution method; format: functional; in short: as §1
Cryptococcus neoformans = test: Antimicrobial activity against Cryptococcus neoformans ATCC 14116 after 18 to 24 hrs by microbroth dilution method; format: functional
In short: as §1, with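 “Fungal isolates” for “Bacteria”, “cultivated” for “cultured”, “Sabouraud's” for “Mueller Hinton”, “SDB” for “MHB”, “completely suppressing” for “giving complete suppression of”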

Vibrio alginolyticus = test: Antimicrobial activity against Vibrio alginolyticus ATCC 17749 after 18 to 24 hrs by microbroth dilution method; format: functional; in short: as §1
Streptococcus sanguinis = test: Antimicrobial activity against Streptococcus sanguinis ATCC 10556 after 18 to 24 hrs by microbroth dilution method; format: functional; in short: as §1
Pseudomonas aeruginosa = test: Antimicrobial activity against Pseudomonas aeruginosa ATCC 10145 after 18 to 24 hrs by microbroth dilution method; format: functional; in short: as §1

Row | Compound | MIC (Bacillus subtilis) [µg/mL] | MIC (Streptococcus salivarius) [µg/mL] | MIC (Proteus vulgaris) [µg/mL] | MIC (Streptococcus mitis) [µg/mL] | MIC (Shigella boydii) [µg/mL] | MIC (Vibrio parahaemolyticus) [µg/mL] | MIC (Proteus mirabilis) [µg/mL] | MIC (Klebsiella pneumoniae) [µg/mL] | MIC (Aeromonas hydrophila) [µg/mL] | MIC (Salmonella paratyphi) [µg/mL] | MIC (Candida albicans) [µg/mL] | MIC (Staphylococcus aureus) [µg/mL] | MIC (Cryptococcus neoformans) [µg/mL] | MIC (Vibrio alginolyticus) [µg/mL] | MIC (Streptococcus sanguinis) [µg/mL] | MIC (Pseudomonas aeruginosa) [µg/mL]
1 | CCn1cc(C(=O)O)c(=O)c2cc(F)c(N3CCN(c4ccc(F)cc4)CC3)c(F)c21 | 2.5 (≈ 5.79 µM) | 1.5 (≈ 3.48 µM) | 2.5 (≈ 5.79 µM) | 1.5 (≈ 3.48 µM) | 2 (≈ 4.64 µM) | 1.5 (≈ 3.48 µM) | 1.25 (≈ 2.9 µM) | 1.5 (≈ 3.48 µM) | – | – | – | – | – | – | – | –
2 | CCn1cc(C(=O)O)c(=O)c2cc(F)c(N3CCN(c4ccccc4F)CC3)c(F)c21 | 1.25 (≈ 2.9 µM) | 1 (≈ 2.32 µM) | 2.5 (≈ 5.79 µM) | 1.5 (≈ 3.48 µM) | 2 (≈ 4.64 µM) | 1.5 (≈ 3.48 µM) | 5 (≈ 11.6 µM) | 1.5 (≈ 3.48 µM) | 1.5 (≈ 3.48 µM) | – | – | – | – | – | – | –
3 | CCn1cc(C(=O)O)c(=O)c2cc(F)c(N3CCN(c4ccccc4C#N)CC3)c(F)c21 | 1.5 (≈ 3.42 µM) | 2.5 (≈ 5.7 µM) | 1 (≈ 2.28 µM) | 1.5 (≈ 3.42 µM) | 2 (≈ 4.56 µM) | 1.5 (≈ 3.42 µM) | 2.5 (≈ 5.7 µM) | 1 (≈ 2.28 µM) | – | 1.5 (≈ 3.42 µM) | – | – | – | – | – | –
4 | CCn1cc(C(=O)O)c(=O)c2cc(F)c(N3CCN(Cc4ccccc4)CC3)c(F)c21 | – | 2.5 (≈ 5.85 µM) | – | 1.5 (≈ 3.51 µM) | 1.5 (≈ 3.51 µM) | 1.5 (≈ 3.51 µM) | 1.5 (≈ 3.51 µM) | 1 (≈ 2.34 µM) | 1.5 (≈ 3.51 µM) | 1 (≈ 2.34 µM) | – | – | – | – | – | –
5 | CCn1cc(C(=O)O)c(=O)c2cc(F)c(N3CCN(c4ccccc4)CC3)c(F)c21 | 5 (≈ 12.1 µM) | 1 (≈ 2.42 µM) | 1.5 (≈ 3.63 µM) | 1.5 (≈ 3.63 µM) | – | – | 1.5 (≈ 3.63 µM) | 2 (≈ 4.84 µM) | – | – | 413 (≈ 1000 µM) | 1 (≈ 2.42 µM) | – | – | – | –
6 | CCn1cc(C(=O)O)c(=O)c2cc(F)c(N3CCN(c4cccc(Cl)c4Cl)CC3)c(F)c21 | 5 (≈ 10.4 µM) | 2.5 (≈ 5.18 µM) | 2.5 (≈ 5.18 µM) | 5 (≈ 10.4 µM) | 1 (≈ 2.07 µM) | 1.25 (≈ 2.59 µM) | 5 (≈ 10.4 µM) | 1.25 (≈ 2.59 µM) | 0.5 (≈ 1.04 µM) | 5 (≈ 10.4 µM) | 108 (≈ 224 µM) | 1 (≈ 2.07 µM) | 2.17 (≈ 4.5 µM) | 1 (≈ 2.07 µM) | – | –
7 | CCn1cc(C(=O)O)c(=O)c2cc(F)c(N3CCC(NC)CC3)c(F)c21 | 1.25 (≈ 3.42 µM) | 2.5 (≈ 6.84 µM) | 1.25 (≈ 3.42 µM) | 2.5 (≈ 6.84 µM) | 1 (≈ 2.74 µM) | 0.5 (≈ 1.37 µM) | 1.25 (≈ 3.42 µM) | 5 (≈ 13.7 µM) | 2 (≈ 5.47 µM) | 5 (≈ 13.7 µM) | – | 2.5 (≈ 6.84 µM) | 1.82 (≈ 4.98 µM) | 2.5 (≈ 6.84 µM) | 2 (≈ 5.47 µM) | 1 (≈ 2.74 µM)
8 | CCn1cc(C(=O)O)c(=O)c2cc(F)c(N3CCC(C)CC3)c(F)c21 | 5 (≈ 14.3 µM) | 2.5 (≈ 7.14 µM) | 1 (≈ 2.85 µM) | 1 (≈ 2.85 µM) | – | 1.5 (≈ 4.28 µM) | 2.5 (≈ 7.14 µM) | 1.5 (≈ 4.28 µM) | – | – | – | – | – | – | – | –
9 | CCn1cc(C(=O)O)c(=O)c2cc(F)c(N3CCC(N4CCCCC4)CC3)c(F)c21 | – | 2.5 (≈ 5.96 µM) | 1.25 (≈ 2.98 µM) | 2.5 (≈ 5.96 µM) | 1 (≈ 2.38 µM) | 2.5 (≈ 5.96 µM) | 1.25 (≈ 2.98 µM) | 2.5 (≈ 5.96 µM) | 0.5 (≈ 1.19 µM) | 1 (≈ 2.38 µM) | – | 2.5 (≈ 5.96 µM) | – | – | – | –
10 | CCn1cc(C(=O)O)c(=O)c2cc(F)c(N3CCC(CO)CC3)c(F)c21 | 1 (≈ 2.73 µM) | 1.25 (≈ 3.41 µM) | 1.25 (≈ 3.41 µM) | 2.5 (≈ 6.82 µM) | 0.5 (≈ 1.36 µM) | 1.25 (≈ 3.41 µM) | 1.25 (≈ 3.41 µM) | 2.5 (≈ 6.82 µM) | 1 (≈ 2.73 µM) | 5 (≈ 13.6 µM) | 183 (≈ 500 µM) | 1.25 (≈ 3.41 µM) | 4.19 (≈ 11.4 µM) | 1 (≈ 2.73 µM) | 2 (≈ 5.46 µM) | 1.5 (≈ 4.09 µM)
11 | CCn1cc(C(=O)O)c(=O)c2cc(F)c(N3CCC(Br)CC3)c(F)c21 | 2.5 (≈ 6.02 µM) | 2.5 (≈ 6.02 µM) | 2.5 (≈ 6.02 µM) | 1 (≈ 2.41 µM) | 1 (≈ 2.41 µM) | 5 (≈ 12 µM) | 5 (≈ 12 µM) | 5 (≈ 12 µM) | 1.5 (≈ 3.61 µM) | – | 415 (≈ 999 µM) | 5 (≈ 12 µM) | 1.03 (≈ 2.48 µM) | – | – | –
12 | O=C(O)c1cn(C2CC2)c2cc(N3CCNCC3)c(F)cc2c1=O [CIPROFLOXACIN] | 1.5 (≈ 4.53 µM) | 1.5 (≈ 4.53 µM) | 3 (≈ 9.05 µM) | 2.5 (≈ 7.54 µM) | 2.5 (≈ 7.54 µM) | 8 (≈ 24.1 µM) | 6 (≈ 18.1 µM) | 1.5 (≈ 4.53 µM) | 3 (≈ 9.05 µM) | 4 (≈ 12.1 µM) | – | 1 (≈ 3.02 µM) | – | 2 (≈ 6.04 µM) | 4 (≈ 12.1 µM) | –
13 | CCn1cc(C(=O)O)c(=O)c2cc(F)c(N3CCNCC3)cc21 [NORFLOXACIN] | – | – | – | – | – | – | – | – | – | – | 312 (≈ 979 µM) | – | 4.88 (≈ 15.3 µM) | – | – | –
